One data set relates to plaque psoriasis. Particulars: cited from earlier work; for Mean total lesion score decrease from baseline: week 4.
For the next data set, the system named is psoriasis. The conditions noted are these: week 4; 13-point scale; cited from earlier work.
Data set [1] in a line: Plasma pharmacokinetics after 4 weeks of topical treatment. It is filed as in vivo, human. The conditions noted are these: approx. 1.5% BSA, comparator Pfizer, data on file. The procedure, abridged:
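Adults with mild-to-moderate chronic plaque psoriasis applied test-compound ointment (one formulation 2%, 20 mg g−1) twice daily for 4 weeks at 3 mg cm−2 to a fixed 300 cm2 area. Week-4 plasma sampled predose and 1, 2, 4–9 h post-dose.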

Structures are written as SMILES. Read-outs that look alike come from different tables or passages of the source.

`N#CC[C@H](C1CCCC1)n1cc(-c2ncnc3[nH]ccc23)cn1` [INCB018424]: the “Tolerability of topical application” value in the data set with plaque psoriasis (cream, 4 weeks) is reported as “well tolerated”. Further, the “Mean total lesion score decrease from baseline” value in the data set with plaque psoriasis (1.0% cream daily) was 53%; in the data set with plaque psoriasis (1.5% cream twice daily) it was 54%.

Turning to `CCC(=O)OCC(=O)[C@@]1(OC(=O)CC)[C@@H](C)C[C@H]2[C@@H]3CCC4=CC(=O)C=C[C@]4(C)[C@@]3(F)[C@@H](O)C[C@@]21C` [betamethasone dipropionate], in the data set with psoriasis, the “Total lesion sum score percentage change from baseline” value is on record as “–41%”.

Consider `C[C@@H]1CCN(C(=O)CC#N)C[C@@H]1N(C)c1ncnc2[nH]ccc12` [tofacitinib, Tofacitinib], for which the “Mean systemic exposure lower than with oral tofacitinib 2 mg twice daily” value in data set [1] is “approximately 40 fold”.

Values taken from paper PMC3761190 (The British Journal of Dermatology, 2013).
